Assays:
[1] = Body weight of CT26 tumor-bearing mice; format: in vivo, mouse; details: doxorubicin 5 mg/kg i.v. days 6, 9, 12, alone or in the combination group
Summary of the method: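 Eight-week-old male and female Balb/c mice received 1×10⁶ CT26 cells s.c. in the right flank. At 50–100 mm³, tumours were randomised into groups of 10 (half female). Doxorubicin 5 mg/kg i.v. was given on days 6, 9 and 12 post-implant, alone or combined with test peptide 5 mg/kg daily. Saline served as negative control. Body weight was recorded daily throughout treatment.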

[2] = doxorubicin; cited from earlier work
[3] = system: tumor immunogenic cell death (ICD); details: cited from earlier work
[4] = system: triple negative breast cancer; details: cited from earlier work

In the case of `COc1cccc2c1C(=O)c1c(O)c3c(c(O)c1C2=O)C[C@@](O)(C(=O)CO)C[C@@H]3O[C@H]1C[C@H](N)[C@H](O)[C@H](C)O1` [doxorubicin], the “Systemic toxicity (weight loss)” value [1] is listed as “slight systemic toxicity”, the Maximum tolerated dose [2] is listed as 5 mg/kg and the “Induction of tumor immunogenic cell death” value [3] is listed as “induce tumor immunogenic cell death (ICD)”. For the same compound, the “Effect on CD47 expression” value [4] was “induced CD47 expression in triple negative breast cancer”.
